# Results as given in ChEMBL document CHEMBL3232854, “Agonists for the adenosine A1 receptor with tunable residence time. A Case for nonribose 4-amino-6-aryl-5-cyano-2-thiopyrimidines” (J Med Chem, 2014).
# Legend:
# [1] = target: T1, Adenosine receptor A1 (Homo sapiens) (UniProt P30542); test: Ratio for displacement of [3H]DPCPX from human adenosine A1 receptor expressed in CHO cell membranes at 10 times Ki after 15 mins by dual-point competition association assay to ratio for displacement of [3H]DPCPX from human adenosine A1 receptor expressed in CHO cell membranes 10 times Ki after 120 mins by dual-point competition association assay
# T1 sequence (whole entry): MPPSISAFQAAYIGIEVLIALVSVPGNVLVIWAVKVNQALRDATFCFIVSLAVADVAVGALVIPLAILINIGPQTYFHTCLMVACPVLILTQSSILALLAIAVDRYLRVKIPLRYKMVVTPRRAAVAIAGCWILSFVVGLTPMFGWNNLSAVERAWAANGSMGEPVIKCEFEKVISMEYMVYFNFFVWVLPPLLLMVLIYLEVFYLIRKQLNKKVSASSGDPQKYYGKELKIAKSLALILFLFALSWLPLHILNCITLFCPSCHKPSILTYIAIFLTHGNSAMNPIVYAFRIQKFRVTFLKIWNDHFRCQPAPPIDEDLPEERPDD
# Adenosine receptor A1 [2] = target: T2, Adenosine receptor A1 (Homo sapiens, UniProt P30542); test: Displacement of [3H]DPCPX from human adenosine A1 receptor expressed in CHO cell membranes after 1 hr by beta scintillation counting analysis
# T2 sequence (P30542 whole entry): T1 sequence (whole entry)
# How it was run: (§1)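 Membranes from CHO cells stably expressing human A1 receptor (5 μg protein) incubated with [3H]DPCPX in 25 mM Tris-HCl pH 7.4, 5 mM MgCl2, 0.1% CHAPS, 1 h at 25 °C; nonspecific binding with 100 μM CPA; GF/B filtration, three ice-cold washes, scintillation counting. Single 1 μM points from ≥2 experiments in duplicate; Ki by nonlinear regression (radioligand KD 1.6 nM), ≥3 experiments in duplicate.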
# [3] = target: T1, Adenosine receptor A1 (Homo sapiens); test: Displacement of [3H]DPCPX from human adenosine A1 receptor expressed in CHO cell membranes assessed as residence time on receptor at 10 times Ki after 90 mins by competition association assay
# [4] = target: T3, Adenosine receptor A2b (Homo sapiens) (UniProt P29275); test: Displacement of [3H]PSB603 from human adenosine A2B receptor expressed in CHO cell membranes at 1 uM after 2 hrs by beta scintillation counting analysis relative to control
# T3 sequence (whole entry): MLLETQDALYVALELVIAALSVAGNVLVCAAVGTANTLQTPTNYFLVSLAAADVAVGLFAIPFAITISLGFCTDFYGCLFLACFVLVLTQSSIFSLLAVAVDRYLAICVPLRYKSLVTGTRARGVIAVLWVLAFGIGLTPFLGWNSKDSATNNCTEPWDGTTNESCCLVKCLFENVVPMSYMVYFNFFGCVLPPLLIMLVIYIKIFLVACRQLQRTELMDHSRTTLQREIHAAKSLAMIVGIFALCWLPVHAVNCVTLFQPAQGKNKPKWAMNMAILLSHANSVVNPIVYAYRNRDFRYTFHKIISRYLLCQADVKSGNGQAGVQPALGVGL
# Adenosine receptor A1 [5] = target: T2, Adenosine receptor A1; test: Agonist activity human adenosine A1 receptor expressed in CHO cell membranes assessed as stimulation of [35S]GTPgammaS binding preincubated for 30 mins followed by radioligand addition measured after 90 mins by beta scintillation counting analysis; assay type: functional
# [6] = target: T1, Adenosine receptor A1 (Homo sapiens); test: Agonist activity human adenosine A1 receptor expressed in CHO cell membranes assessed as stimulation of [35S]GTPgammaS binding preincubated for 30 mins followed by radioligand addition measured after 90 mins by beta scintillation counting analysis relative to N6-cyclopentyladenosine; assay type: functional
# [7] = target: Adenosine receptor A2a (Homo sapiens) (UniProt P29274); test: Displacement of [3H]ZM241385 from human adenosine A2A receptor expressed in HEK293 cell membranes at 1 uM after 2 hrs by beta scintillation counting analysis relative to control
# Adenosine receptor A2a (Homo sapiens), sequence (P29274 whole entry): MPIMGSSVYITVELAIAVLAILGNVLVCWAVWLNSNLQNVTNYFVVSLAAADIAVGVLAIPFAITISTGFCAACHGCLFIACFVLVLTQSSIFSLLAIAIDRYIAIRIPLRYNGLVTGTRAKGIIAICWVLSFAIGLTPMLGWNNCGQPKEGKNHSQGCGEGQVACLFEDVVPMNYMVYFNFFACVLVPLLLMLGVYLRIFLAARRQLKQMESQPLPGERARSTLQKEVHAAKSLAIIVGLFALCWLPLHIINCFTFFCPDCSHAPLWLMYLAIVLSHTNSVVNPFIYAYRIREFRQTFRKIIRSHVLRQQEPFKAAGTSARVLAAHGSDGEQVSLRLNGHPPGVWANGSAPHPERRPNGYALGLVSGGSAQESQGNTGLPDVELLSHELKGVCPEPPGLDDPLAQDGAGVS
# How it was run: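 HEK 293 membranes stably expressing human A2A receptor (25 μg protein) incubated with [3H]ZM241385 in 50 mM Tris-HCl pH 7.4, 2 h at 25 °C; compounds at 1 μM; nonspecific binding with 100 μM CPA; GF/B filtration, ice-cold washes, scintillation counting; ≥2 experiments in duplicate.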
# [8] = target: T4, Adenosine receptor A3 (Homo sapiens) (UniProt P0DMS8); test: Displacement of [3H]PSB11 from human adenosine A3 receptor expressed in CHO cell membranes at 1 uM after 2 hrs by beta scintillation counting analysis relative to control
# T4 sequence (whole entry): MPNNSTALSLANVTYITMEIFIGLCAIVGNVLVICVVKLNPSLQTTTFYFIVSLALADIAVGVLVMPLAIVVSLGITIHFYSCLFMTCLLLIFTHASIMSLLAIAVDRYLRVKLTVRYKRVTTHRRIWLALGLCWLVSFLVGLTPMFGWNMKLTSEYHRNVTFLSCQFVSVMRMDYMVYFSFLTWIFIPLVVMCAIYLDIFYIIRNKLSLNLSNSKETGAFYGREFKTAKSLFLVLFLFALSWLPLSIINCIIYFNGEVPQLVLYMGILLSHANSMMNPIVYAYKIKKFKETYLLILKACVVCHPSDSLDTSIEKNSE
# How it was run: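 CHO membranes stably expressing human A3 receptor (45 μg protein) incubated with [3H]PSB11 and 1 μM compound in 50 mM Tris-HCl pH 8.0, 10 mM MgCl2, 1 mM EDTA, 0.01% CHAPS, 2 h at 25 °C; nonspecific binding with 100 μM NECA; filtration, washes without CHAPS, scintillation counting; ≥2 experiments in duplicate.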
# [9] = target: T1, Adenosine receptor A1 (Homo sapiens); test: Displacement of [3H]DPCPX from human adenosine A1 receptor expressed in CHO cell membranes at 1 uM after 1 hr by beta scintillation counting analysis relative to control; how it was run: as §1
smiles,measurement,setting,value
N#Cc1c(N)nc(SCc2csc(-c3cccc(Cl)c3)n2)nc1-c1ccc2c(c1)OCO2,Ratio,[1],1.24
same,Ki,Adenosine receptor A1 [2],42 nM
same,TIME,[3],0.5 h
N#Cc1c(N)nc(SCc2csc(N3CCOCC3)n2)nc1-c1ccc2c(c1)OCO2,Ratio,[1],0.81
same,inhibition,[4],12%
same,EC50,Adenosine receptor A1 [5],1.8 nM
same,Emax,[6],65%
same,inhibition,[7],21%
same,Ki,Adenosine receptor A1 [2],1.9 nM
same,TIME,[3],0.02 h
same,inhibition,[8],18%
N#Cc1c(N)nc(SCc2csc(-c3ccccc3)n2)nc1-c1ccc2c(c1)OCO2,Ratio,[1],1.1
same,inhibition,[4],20%
same,EC50,Adenosine receptor A1 [5],4.6 nM
same,Emax,[6],84%
same,inhibition,[7],-2%
same,Ki,Adenosine receptor A1 [2],2.4 nM
same,inhibition,[8],24%
N#Cc1c(N)nc(SCc2csc(-c3ccc(Cl)cc3)n2)nc1-c1ccc2c(c1)OCO2,Ratio,[1],1.64
same,inhibition,[4],0%
same,EC50,Adenosine receptor A1 [5],4.9 nM
same,Emax,[6],71%
same,inhibition,[7],4.5%
same,Ki,Adenosine receptor A1 [2],14 nM
same,TIME,[3],0.857 h
same,inhibition,[8],4.5%
COc1ccc(-c2nc(CSc3nc(N)c(C#N)c(-c4ccc5c(c4)OCO5)n3)cs2)cc1,Ratio,[1],1
same,inhibition,[4],3.5%
same,EC50,Adenosine receptor A1 [5],1.9 nM
same,Emax,[6],104%
same,inhibition,[7],3.2%
same,Ki,Adenosine receptor A1 [2],1.8 nM
same,inhibition,[8],11%
N#Cc1c(N)nc(SCc2csc(-c3ccc(I)cc3)n2)nc1-c1ccc2c(c1)OCO2,Ratio,[1],1.4
same,inhibition,[4],7.5%
same,EC50,Adenosine receptor A1 [5],9.5 nM
same,Emax,[6],82%
same,inhibition,[7],2.5%
same,Ki,Adenosine receptor A1 [2],9.9 nM
same,TIME,[3],1.06 h
same,inhibition,[8],9%
N#Cc1c(N)nc(SCc2csc(-c3ccc(Cl)cc3)n2)nc1-c1ccccc1,Ratio,[1],1.24
same,Ki,Adenosine receptor A1 [2],8.9 nM
same,TIME,[3],0.538 h
COc1ccc(-c2nc(SCc3csc(-c4ccc(Cl)cc4)n3)nc(N)c2C#N)cc1,inhibition,[9],73%
CC(=O)Nc1ccc(-c2nc(SCc3csc(-c4ccc(Cl)cc4)n3)nc(N)c2C#N)cc1,Ratio,[1],0.97
same,inhibition,[4],2.5%
same,EC50,Adenosine receptor A1 [5],3.9 nM
same,Emax,[6],112%
same,inhibition,[7],44%
same,Ki,Adenosine receptor A1 [2],14 nM
same,inhibition,[8],5.5%
N#Cc1c(N)nc(SCc2csc(-c3ccc([N+](=O)[O-])cc3)n2)nc1-c1ccc2c(c1)OCO2,Ratio,[1],0.95
same,Ki,Adenosine receptor A1 [2],11 nM
N#Cc1c(N)nc(SCc2coc(-c3cccc(F)c3)n2)nc1-c1ccc2c(c1)OCO2,Ratio,[1],1.24
same,Ki,Adenosine receptor A1 [2],15 nM
same,TIME,[3],0.0508 h
N#Cc1c(N)nc(SCc2csc(-c3ccc(C(F)(F)F)cc3)n2)nc1-c1ccc2c(c1)OCO2,Ratio,[1],1.2
same,Ki,Adenosine receptor A1 [2],18 nM
Cc1ccc(-c2nc(SCc3csc(-c4ccc(Cl)cc4)n3)nc(N)c2C#N)cc1,inhibition,[9],44%
N#Cc1c(N)nc(SCc2csc(-c3ccc(Cl)c(Cl)c3)n2)nc1-c1ccc2c(c1)OCO2,inhibition,[9],23%
N#Cc1c(N)nc(SCc2csc(-c3ccc4c(c3)OCO4)n2)nc1-c1ccc2c(c1)OCO2,Ratio,[1],0.93
same,Ki,Adenosine receptor A1 [2],2.5 nM
N#Cc1c(N)nc(SCc2csc(-c3ccccc3F)n2)nc1-c1ccc2c(c1)OCO2,Ratio,[1],1.46
same,Ki,Adenosine receptor A1 [2],12 nM
same,TIME,[3],0.375 h
N#Cc1c(N)nc(SCc2csc(-c3ccc(Cl)cc3)n2)nc1-c1ccc(OCCO)cc1,Ratio,[1],1.18
same,inhibition,[4],3.5%
same,EC50,Adenosine receptor A1 [5],12 nM
same,Emax,[6],99%
same,inhibition,[7],10%
same,Ki,Adenosine receptor A1 [2],4.8 nM
same,inhibition,[8],3%
CCOc1ccc(-c2nc(SCc3csc(-c4ccc(Cl)cc4)n3)nc(N)c2C#N)cc1,inhibition,[9],49%
N#Cc1c(N)nc(SCc2csc(-c3ccc(F)cc3)n2)nc1-c1ccc2c(c1)OCO2,Ratio,[1],1.22
same,Ki,Adenosine receptor A1 [2],6.7 nM
same,TIME,[3],0.575 h
N#Cc1c(N)nc(SCc2coc(-c3ccc(Cl)cc3)n2)nc1-c1ccc2c(c1)OCO2,Ratio,[1],1.17
same,Ki,Adenosine receptor A1 [2],15 nM
N#Cc1c(N)nc(SCc2csc(-c3ccccc3Cl)n2)nc1-c1ccc2c(c1)OCO2,Ratio,[1],1.29
same,Ki,Adenosine receptor A1 [2],75 nM
same,TIME,[3],0.588 h
N#Cc1c(N)nc(SCc2coc(-c3ccc(F)cc3)n2)nc1-c1ccc2c(c1)OCO2,Ratio,[1],1.01
same,Ki,Adenosine receptor A1 [2],20 nM
CN(C)c1ccc(-c2nc(SCc3csc(-c4ccc(Cl)cc4)n3)nc(N)c2C#N)cc1,Ki,Adenosine receptor A1 [2],233 nM
N#Cc1c(N)nc(SCc2csc(-c3ccc(Br)cc3)n2)nc1-c1ccc2c(c1)OCO2,Ratio,[1],1.67
same,inhibition,[4],1.7%
same,EC50,Adenosine receptor A1 [5],4.6 nM
same,Emax,[6],60%
same,inhibition,[7],2.9%
same,Ki,Adenosine receptor A1 [2],5.2 nM
same,TIME,[3],0.983 h
same,inhibition,[8],-1.8%
N#Cc1c(N)nc(SCc2csc(-c3ccc(Cl)cc3)n2)nc1-c1ccc(O)cc1,Ratio,[1],0.99
same,Ki,Adenosine receptor A1 [2],15 nM
N#Cc1c(N)nc(SCc2csc(-c3cccc(F)c3)n2)nc1-c1ccc2c(c1)OCO2,Ratio,[1],1.24
same,Ki,Adenosine receptor A1 [2],14 nM
same,TIME,[3],0.55 h
N#Cc1c(N)nc(SCc2c[nH]cn2)nc1-c1ccc2c(c1)OCO2,Ratio,[1],1.15
same,Ki,Adenosine receptor A1 [2],83 nM
Cc1ccc(-c2nc(CSc3nc(N)c(C#N)c(-c4ccc5c(c4)OCO5)n3)cs2)cc1,Ratio,[1],1.15
same,Ki,Adenosine receptor A1 [2],3.1 nM
N#Cc1c(N)nc(SCc2csc(-c3ccc(Cl)cc3)n2)nc1-c1ccc(OC(F)(F)F)cc1,Ki,Adenosine receptor A1 [2],185 nM
N#Cc1c(N)nc(SCc2csc(C3CCCCC3)n2)nc1-c1ccc2c(c1)OCO2,Ratio,[1],1.17
same,Ki,Adenosine receptor A1 [2],6.3 nM
